Screening results from PubChem BioAssay.
KCNK9 inh – human KCNK9 channel inhibition; Q9NPC2; HEK293 KCNK9, FluxOR thallium flux fluorescence; hits give low values; B-score at 10 µM; 310,000 tested, 1.2% active; AID 488922;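 active = ratio B-score over 3 SD below the library mean, with starting fluorescence within 5 SD of its mean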;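 note: negative B-score means less thallium flux so channel inhibition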
KCNK3 inh – human KCNK3 channel inhibition, primary screen; 340,000 tested, 0.84% active; CHO-KCNK3 thallium flux, FluxOR fluorescence; hits give low values; B-score at 10 µM;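 active = B-score under library mean minus 4 SD, starting fluorescence ratio at most library mean plus 5 SD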;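 note: more negative B-score means stronger inhibition of thallium flux through KCNK3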
KCNQ1 pot – potentiators or activators of human KCNQ1 potassium channel | P51787 | CHO-K1 KCNQ1, thallium flux FluxOR fluorescence; hits give high values | B-score at 10 µM | 310,000 tested, 0.35% active | AID 2648;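 active = fluorescence ratio B-score, a plate-corrected score, at least three library SD, with initial intensity B-score within 5 SD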
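Test system: CHO-K1 cells stably expressing KCNQ1 / Medium: assay buffer / Also added: depolarizing K+/Tl+ stimulus, K2SO4 and Tl2SO4 each 12.5 mM in 5x stock / Incubation: 90 min dye loading and 20 min compound exposure, both at room temperature / Signal: thallium influx via FluxOR fluorescence, kinetic imaging / Evaluation: B score of baseline-normalized fluorescence ratio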
KCNQ1 block – inhibitors of human KCNQ1 potassium channel. P51787. CHO-K1 KCNQ1, FluxOR thallium flux fluorescence; hits give high values. B-score at 10 µM. 310,000 tested, 1.3% active;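 active = compounds whose thallium flux B-score, printed positive for inhibition, exceeds three library SD while starting fluorescence stays within three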;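 note: channel opened by potassium depolarization with thallium stimulus after 20 min compound exposure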
KCC2 mod – modulators of human KCC2 chloride dependent transport. Q9H2X9. B-score of Tl+ flux slope (higher = more flux/activation; lower = inhibition) at 10 µM. KCC2 cells, thallium flux FluoZin-2 fluorescence. 190,000 tested, 2.2% active;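 active = thallium flux slope and its plate-corrected score both differing from the plate sample mean at a set confidence after two filtering rounds, in either direction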;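 note: slope of fluorescence scaled to starting intensity during 10 to 20 s after thallium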
Target sequence (Q9H2X9 whole entry, looked up): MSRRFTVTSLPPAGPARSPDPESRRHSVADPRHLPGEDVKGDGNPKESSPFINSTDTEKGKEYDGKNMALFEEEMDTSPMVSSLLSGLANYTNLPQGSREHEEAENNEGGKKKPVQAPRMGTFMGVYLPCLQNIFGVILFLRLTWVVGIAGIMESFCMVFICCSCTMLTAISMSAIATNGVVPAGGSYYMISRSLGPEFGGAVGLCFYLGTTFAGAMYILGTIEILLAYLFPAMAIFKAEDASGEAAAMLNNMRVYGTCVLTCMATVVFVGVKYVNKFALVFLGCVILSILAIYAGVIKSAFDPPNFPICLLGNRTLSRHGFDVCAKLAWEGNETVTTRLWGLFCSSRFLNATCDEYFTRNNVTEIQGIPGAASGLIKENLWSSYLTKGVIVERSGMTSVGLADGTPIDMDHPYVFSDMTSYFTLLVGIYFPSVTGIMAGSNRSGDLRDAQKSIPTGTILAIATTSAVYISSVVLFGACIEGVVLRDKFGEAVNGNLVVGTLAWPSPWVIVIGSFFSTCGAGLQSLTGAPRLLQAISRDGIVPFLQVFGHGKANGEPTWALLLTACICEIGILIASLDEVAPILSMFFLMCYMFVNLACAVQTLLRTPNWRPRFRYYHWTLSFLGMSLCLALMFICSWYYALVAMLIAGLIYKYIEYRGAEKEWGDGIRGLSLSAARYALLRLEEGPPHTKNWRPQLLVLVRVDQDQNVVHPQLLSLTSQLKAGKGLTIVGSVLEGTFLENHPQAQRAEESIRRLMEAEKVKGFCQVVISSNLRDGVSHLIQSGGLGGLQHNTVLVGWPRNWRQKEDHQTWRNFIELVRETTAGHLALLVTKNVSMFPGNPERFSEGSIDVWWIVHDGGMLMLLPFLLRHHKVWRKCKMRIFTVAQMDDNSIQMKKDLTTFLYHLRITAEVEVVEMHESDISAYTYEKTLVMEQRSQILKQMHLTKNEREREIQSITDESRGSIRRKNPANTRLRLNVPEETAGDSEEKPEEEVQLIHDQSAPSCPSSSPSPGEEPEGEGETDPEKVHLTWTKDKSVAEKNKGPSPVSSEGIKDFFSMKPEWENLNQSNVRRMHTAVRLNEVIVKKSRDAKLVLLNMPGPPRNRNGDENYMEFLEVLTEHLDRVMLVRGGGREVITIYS
hERG rescue – compounds protecting human hERG from proarrhythmic drug block | 310,000 tested, 0.51% active | CHO-hERG, FluxOR thallium flux, dofetilide IC70 present | activation (rescue from dofetilide block), less the hit threshold, % at 10 µM;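 active = activation above the mean of controls blocked by dofetilide plus 5 SD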;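 note: thallium influx through hERG after potassium depolarization seen as dye fluorescence rise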
* = called active by the depositor; i = inactive; . = not tested or not shown. The list is not random: actives were taken first. Their share in the collection is about 4.1%.

SMILES	KCNK9 inh	KCNK3 inh	KCNQ1 pot	KCNQ1 block	KCC2 mod	hERG rescue
COc1ccc(-c2csc3ncn(Cc4ccccc4)c(=O)c23)cc1	i	i	i	i	.	-6
Cc1ccc(-c2n[nH]c(=S)n2/N=C/c2ccc(C)s2)cc1	i	i	i	i	5.6*	-6
Cn1c(=O)c2c(nc(SCc3ccc(C(=O)O)cc3)n2C)n(C)c1=O	i	i	i	i	.	1
COc1ccc(/C=C/c2cc(-c3ccc(C)cc3)o[n+]2C)cc1	i	i	i	9*	-0.67	-28
Cc1cccc(-n2c(N)c(-c3nc4ccccc4n3C)c3nc4ccccc4nc32)c1	i	-8.8*	i	i	0.16	-14
Cc1ccc(C2=NNC(C(O)C(O)C(O)C(C)O)S2)cc1 (centres undefined)	i	i	i	i	0.081	-6
CCN1CCN(CCCNC(=O)c2ccc(/C=C3/Oc4ccccc4N(Cc4cccc(C)c4)C3=O)cc2)CC1	i	i	i	7*	.	-14
CC(C)COc1ccc(-c2nnc(-c3ccncc3)o2)cc1	i	i	i	i	1.9	-12
Cc1sc2ncnc(OCC(=O)Nc3ccc4c(c3)OCCO4)c2c1C	i	i	i	i	-0.0075	-4
Cc1ccc(NC(=O)c2cccs2)cc1S(=O)(=O)Nc1cccc(Cl)c1	-7.8*	i	i	i	-0.028	-9
CC(C)C[C@@H](C(=O)O)N(Cc1cccc(CN([C@@H](CC(C)C)C(=O)O)S(C)(=O)=O)c1)S(C)(=O)=O	i	i	i	i	.	4.7*
CCCCNC(=S)NNC(=O)c1nn(C)c(C)c1Cl	i	i	17*	i	0.39	-14
COC(=O)c1sc(NC(=S)NC(=O)c2ccccc2)nc1C	i	i	i	i	35*	-6
Cc1cccc(Nc2nc(N)c([N+](=O)[O-])c(N3CC(C)CC(C)C3)n2)c1 (centres undefined)	i	i	i	i	-0.56	-12
Cc1ccccc1C(=O)NC(=S)Nc1ccc(S(=O)(=O)N(C)c2ccccc2)cc1	i	i	i	i	0.68	-11
COc1ccc(Nc2nc(Cl)nc(N3CCN(c4ccc(OC)cc4)CC3)n2)cc1	i	.	i	i	0.39	-39
COc1ccc(-c2csc(N(CCCN(C)C)C(=O)c3ccccc3Cl)n2)cc1	i	i	11*	i	.	-4
CCCCNC(=O)N(c1c(N)n(Cc2ccccc2)c(=O)[nH]c1=O)C1CCCC1	i	i	i	i	-0.79	1
Cc1ccc(-c2nnc(SC(C)C(=O)NCC3CCCO3)nc2-c2ccc(C)cc2)cc1 (centres undefined)	i	i	i	i	.	-10
CCC(C(=O)NCCCc1ccccc1)n1nc(C)c2c(C)n(-c3ccccc3)nc2c1=O (centres undefined)	i	i	i	i	.	-9
COc1ccc(NC(=S)N(CCc2c(C)[nH]c3ccccc23)Cc2ccco2)cc1	i	i	i	i	0.86	-4
COc1cccc(CNc2ccc(C)c(Cl)c2)c1	i	i	i	i	0.14	-4
CC(NC(=O)CN1C(=O)NC2(CCCCC2C)C1=O)c1ccccc1 (centres undefined)	.	i	.	.	.	.
Clc1ccc(N2N=C(c3cccs3)CC2c2ccco2)cc1 (centres undefined)	i	i	i	8*	0.3	-10
S=c1[nH]c(-c2ccccc2)cs1	i	i	44*	i	50*	61*
SMILES	KCNK9 inh	KCNK3 inh	KCNQ1 pot	KCNQ1 block	KCC2 mod	hERG rescue
CCCCN(CC)C(=O)CSc1nc2c(sc(=S)n2-c2ccc(OCC)cc2)c(=O)[nH]1	i	i	i	8*	-1.2	-19
COC(=O)CN1C(=O)[C@H]2[C@@H](c3ccc(C)o3)N3C(=O)CN(Cc4ccccn4)C(=O)[C@@]3(Cc3ccccc3)[C@H]2C1=O	i	i	i	i	.	-12
CCOC(=O)c1sc2nc(CSc3ccccc3)nc(N3CCC(C(N)=O)CC3)c2c1C	i	i	i	i	0.41	10*
COc1cc2c(cc1OC)CN(c1nc(-c3cccnc3)nc3ccccc13)CC2	-7.5*	i	i	i	-1.8	-31
Cc1ccc(C)n1-c1ccc(C(=O)N2CCC(C(N)=O)CC2)cc1	i	i	i	i	-0.21	7.2*
O=C(c1ccoc1)N1CCC2(CC1)Oc1ccc(Cl)cc1C(=O)C21CC(c2ccc(Cl)cc2)=NO1 (centres undefined)	i	i	i	6*	0.8	-12
CC(C)c1[nH]nc2c1C(c1ccc(OC(=O)c3ccco3)cc1)C(C#N)=C(N)O2 (centres undefined)	i	i	i	i	.	1
Nc1nonc1-n1nnc(C(=O)N/N=C/c2ccccc2F)c1CN1CCOCC1	i	i	i	i	.	-6
N#CSCC(=O)c1cccc2ccccc12	.	i	.	.	12*	.
COc1ccc(OC)c(C(c2nnnn2CCC(C)C)N2CCN(C(=O)c3ccco3)CC2)c1 (centres undefined)	-6.7*	i	i	i	.	-10
C/C(=N\NC(=S)NCC(C)(C)C)c1cc(F)cc(F)c1O	i	i	i	i	.	-11
O=S1(=O)C=C(SCc2ccccc2)Nc2ccccc21	i	i	i	i	-1.8	-9
Cn1nc(C(F)(F)F)cc1-c1ccc(/C=C(\C#N)C(=O)c2ccccc2)s1	i	i	i	8*	i	-4
Cc1cc(C)c2nc(NC(=O)c3cc(C)on3)sc2c1	i	i	24*	i	39*	-1
COC(=O)NNC(=O)c1ccc(Cl)cc1Cl	i	i	i	i	0.21	-8
COc1ccc(S(=O)(=O)N2CCN(Cc3cccc(F)c3)CC2)cc1	i	i	i	i	.	-6
CNc1ccc(Br)cc(C(=O)/C=C/c2ccc(OC)cc2OC)c1=O	i	i	i	i	-1.1	-17
O=C(COc1ccc(Br)cc1Cl)NC(=S)N1CCc2ccccc21	i	i	i	i	23*	-2
COc1ccc(OC)c2nc(-c3cccnc3)ccc12	i	i	i	i	.	-8
CC(=O)c1c(O)cc(C)n(-c2ccc(F)cc2)c1=O	i	i	8*	i	-0.011	-6
COc1cc(CNC(C)(C)CO)cc(Br)c1OCc1ccc(Cl)cc1Cl	-6.6*	i	i	i	.	-27
CCc1ccc(C2C(C#N)=C(N)C(C#N)(C#N)C3=CCC(C(C)(C)C)CC32)cc1 (centres undefined)	i	i	i	i	-1.4	-20
O=[N+]([O-])c1cc(-c2csc(NCCc3nc4cc(Cl)c(Cl)cc4n3CCCO)n2)ccc1Cl	i	i	i	i	.	-8
COc1ccc(-c2nn(-c3ccccc3)cc2/C=N/NC(=O)c2ccc3c(c2)OCO3)cc1	i	.	i	i	0.53	-28
C=CCc1cccc(/C=N/NC(=O)c2ccccc2Br)c1O	i	i	i	i	-1.2	-5
COCCNC(=O)c1ccc(CS(=O)(=O)c2ccc(Cl)cc2)o1	i	i	i	i	0.013	-1
